From ChEMBL document CHEMBL1122169, “Inhibition of rat hepatic microsomal aminopyrine N-demethylase activity by benzimidazole derivatives. Quantitative structure-activity relationships” (J Med Chem, 1982)

Experiments:
Cytochrome P450 2B1 = biological target: T1, Cytochrome P450 2B1 (Rattus norvegicus, UniProt P00176); assay: Inhibitory potency to aminopyrine N-demethylase activity (P450) in hepatic microsomes from phenobarbitone-induced rats.; format: ADME, Liver; conditions: read-out: pI50 (converted)
T1 sequence (P00176 whole entry): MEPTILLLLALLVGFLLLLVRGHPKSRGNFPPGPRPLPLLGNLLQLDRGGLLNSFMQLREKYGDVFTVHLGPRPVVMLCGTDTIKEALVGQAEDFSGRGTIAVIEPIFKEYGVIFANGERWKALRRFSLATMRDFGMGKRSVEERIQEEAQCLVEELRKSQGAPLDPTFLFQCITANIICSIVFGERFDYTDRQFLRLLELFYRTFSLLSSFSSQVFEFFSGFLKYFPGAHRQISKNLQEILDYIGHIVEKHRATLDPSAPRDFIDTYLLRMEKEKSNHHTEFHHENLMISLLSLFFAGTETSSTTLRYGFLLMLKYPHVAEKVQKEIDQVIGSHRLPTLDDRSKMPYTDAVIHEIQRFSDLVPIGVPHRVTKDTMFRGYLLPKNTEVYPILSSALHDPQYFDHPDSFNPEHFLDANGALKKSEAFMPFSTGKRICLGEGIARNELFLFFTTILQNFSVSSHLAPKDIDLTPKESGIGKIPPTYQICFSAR
Outline: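 Microsomes (105000g pellet) from livers of male Wistar rats (100–150 g) given phenobarbitone ip on consecutive days. A 3.0 mL mix in 0.1 M K phosphate, pH 7.4, held aminopyrine 1.61 μmol, NADPH-generating system, semicarbazide and 5.6 mg protein, run 15 min. Formaldehyde was read by Nash/Hantzsch. Inhibitor went in DMSO or 0.07 M HCl, with solvent in controls. I50 came from seven concentrations.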

[1] = Partition coefficient (logP); format: physicochemical; conditions: octanol/water

SMILES | IC50 (Cytochrome P450 2B1) [µM] | logP [1]
Cc1nc2cc(Cl)ccc2[nH]1 | – | 2.43
c1ccc2[nH]cnc2c1 [BENZIMIDAZOLE] | – | 1.38
c1ccc(Cc2nc3ccccc3[nH]2)cc1 [BENDAZOL] | 91.2 | 3.46
CCCCCCCc1nc2ccccc2[nH]1 | – | 4.43
Cc1cccc(Cc2nc3ccccc3[nH]2)c1C | 53.7 | 5.23
CCc1nc2ccc(C)cc2[nH]1 | – | 2.44
OC(c1ccccc1)c1nc2ccccc2[nH]1 (stereo not given) | – | 1.47
c1ccc2[nH]c(C3CC3)nc2c1 | – | 2.02
Brc1ccc(OCc2nc3ccccc3[nH]2)cc1 | 21.9 | 3.77
Cc1ccc(OCc2nc3ccccc3[nH]2)cc1C | 25.7 | 3.4
c1ccc(CCCCc2nc3ccccc3[nH]2)cc1 | 15.1 | 4.96
CCc1nc2ccccc2[nH]1 | – | 1.93
CCCCc1nc2cc(C)c(C)cc2[nH]1 | 55 | 3.9
CCOc1ccc2[nH]c(C)nc2c1 | 56.2 | 1.93
CCCCCc1nc2cc(NC(C)=O)ccc2[nH]1 | – | 2.61
Brc1cccc(Br)c1OCc1nc2ccccc2[nH]1 | 11 | 4.42
c1ccc2c(Cc3nc4ccccc4[nH]3)cccc2c1 | 25.1 | 4.8
CCc1ccc(OCc2nc3ccccc3[nH]2)cc1 | 67.6 | 3.59
CC(=O)Nc1cc(Cl)cc2[nH]c(C)nc12 | – | 1.27
NCc1nc2ccccc2[nH]1 | – | -0.06
O=[N+]([O-])c1ccc2[nH]cnc2c1 | – | 1.64
CC(C)Cc1nc2ccccc2[nH]1 | – | 2.91
O=[N+]([O-])c1cc(Cl)cc2[nH]cnc12 | – | 3.01
Cc1nc2cc(Cl)c(Cl)cc2[nH]1 | 81.3 | 3.22
Cc1nc2cc(NC(=O)c3ccccc3)ccc2[nH]1 | – | 3.19
Cc1nc2c(C)c(C)ccc2[nH]1 | – | 2.36
Cc1nc2cc(Cl)cc(Cl)c2[nH]1 | 100 | 3.31

SMILES | IC50 (Cytochrome P450 2B1) [µM] | logP [1]
Cc1ccc(OCc2nc3ccccc3[nH]2)cc1 | 44.7 | 3.12
Cc1nc2c([N+](=O)[O-])cc(Cl)cc2[nH]1 | 100 | 3.06
Cc1cc(C)cc(OCc2nc3ccccc3[nH]2)c1 | 25.7 | 3.5
c1ccc(OCCc2nc3ccccc3[nH]2)cc1 | 25.1 | 3.16
Clc1ccc(OCc2nc3ccccc3[nH]2)cc1 | 25.1 | 3.59
CC(=O)Nc1ccc2nc(C)[nH]c2c1 | – | 0.61
Cc1nc2ccccc2[nH]1 | – | 1.43
Cc1cc(OCc2nc3ccccc3[nH]2)cc(C)c1Cl | 30.2 | 4.43
Fc1ccc2[nH]cnc2c1 | – | 2.03
Cc1cccc(OCc2nc3ccccc3[nH]2)c1 | 28.8 | 3.14
O=[N+]([O-])c1cccc2[nH]cnc12 | – | 2.01
CCCCCCCCc1nc2ccccc2[nH]1 | 28.8 | 4.93
ClCc1nc2ccccc2[nH]1 | – | 1.15
CCCCC(=O)Nc1ccc2nc(C)[nH]c2c1 | – | 2.11
CCCc1nc2cc(C)c(C)cc2[nH]1 | – | 3.4
Cc1ccc2[nH]cnc2c1 | – | 1.89
Cc1nc2cc(C)c(C)cc2[nH]1 | – | 2.4
O=C(c1ccccc1)c1ccc2[nH]cnc2c1 | 20 | 2.43
Clc1ccc(Cc2nc3ccccc3[nH]2)c(Cl)c1 | 15.1 | 5.32
c1ccc2c(c1)c1c(c3ccccc32)=NCN=1 | 30.2 | 4.06
Clc1cccc(Cc2nc3ccccc3[nH]2)c1 | 22.9 | 4.44
Clc1ccc2[nH]cnc2c1 | – | 2.38
Clc1cc2nc[nH]c2cc1Cl | 81.3 | 3.17
CC(C)(C)c1nc2ccccc2[nH]1 | – | 2.86
Cc1nc2ccc([N+](=O)[O-])cc2[nH]1 | – | 1.69
O=C(Nc1cc(Cl)cc2nc[nH]c12)c1ccccc1 | 26.9 | 2.68
c1ccc2c3c(ccc2c1)=NCN=3 | 53.7 | 2.72

Second part, the compound after the results:

IC50 (Cytochrome P450 2B1) [µM] | logP [1] | SMILES
11 | 4.52 | Brc1ccc(OCc2nc3ccccc3[nH]2)c(Br)c1
38.9 | 3.96 | c1ccc(CCc2nc3ccccc3[nH]2)cc1
22.9 | 7.43 | CCCCCCCCCCCCCc1nc2ccccc2[nH]1
69.2 | 2.66 | c1ccc(OCc2nc3ccccc3[nH]2)cc1
44.7 | 5.4 | CCCCCCCc1nc2cc(C)c(C)cc2[nH]1
19.1 | 4.46 | c1ccc(CCCc2nc3ccccc3[nH]2)cc1
– | 2.39 | FC(F)(F)c1nc2ccccc2[nH]1
– | 1.94 | Cc1ccc2nc(C)[nH]c2c1
– | 1.7 | c1cncc(-c2nc3ccccc3[nH]2)c1
41.7 | 4.94 | CCCCCCCc1nc2cc(C)ccc2[nH]1
– | 2.9 | CCc1nc2cc(C)c(C)cc2[nH]1
55 | 2.87 | c1ccc(-c2nc3ccccc3[nH]2)cc1
– | 3.43 | CCCCCc1nc2ccccc2[nH]1
12 | 3.51 | Brc1ccccc1OCc1nc2ccccc2[nH]1
28.2 | 4.26 | Clc1cccc(OCc2nc3ccccc3[nH]2)c1Cl
67.6 | 1.88 | CCOc1ccc2[nH]cnc2c1
18.2 | 4.79 | c1ccc2cc(Cc3nc4ccccc4[nH]3)ccc2c1
32.4 | 3.93 | CCCCCCc1nc2ccccc2[nH]1
– | 1.86 | Cc1cccc2[nH]cnc12
91.2 | 3.39 | c1ccc2[nH]c(C3CCCCC3)nc2c1
26.9 | 3.33 | Clc1ccccc1OCc1nc2ccccc2[nH]1
64.6 | 2.38 | c1ccc(-c2nc3ccccc3[nH]2)nc1
53.7 | 3.26 | Clc1cc(Cl)c2[nH]cnc2c1
– | 2.93 | CCCCc1nc2ccccc2[nH]1
– | 6.43 | CCCCCCCCCCCc1nc2ccccc2[nH]1
– | 2.43 | CCCc1nc2ccccc2[nH]1
– | 2.41 | CC(C)c1nc2ccccc2[nH]1
